Data published in ChEMBL document CHEMBL1828575, “Design, synthesis and antiproliferative activities of biarylolefins based on polyhydroxylated and carbohydrate scaffolds” (Eur J Med Chem, 2011).

What was measured:
Assay type in all cases: functional
[1] = test system: UACC-257; assay: Cytotoxicity against human UACC257 cells assessed as cellular growth at 10 uM after 48 hrs by SRB assay
How it was run: (§1)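 NCI-60 panel lines grown in RPMI 1640 with 5% FBS and 2 mM L-glutamine. Plated at 5000–40,000 cells/well and preincubated 24 h at 37 °C, 5% CO₂, with time-zero plates fixed in TCA. Compounds, dissolved in DMSO and diluted in medium, were applied for 48 h. Cells were TCA-fixed (10% final for adherent, 16% for suspension) and stained with 0.4% SRB in 1% acetic acid. Dye was solubilised in 10 mM Tris base and read at 515 nm; growth was expressed as a percentage of untreated control.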

[2] = test system: BT-549; assay: Antitumor activity against human BT549 cells after 48 hrs by SRB assay; settings: BT-549, 48 h
How it was run: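 NCI60 screen: cells grown in RPMI 1640 with 5% FBS and 2 mM L-glutamine, plated at 5000–40,000 cells/well by doubling time, preincubated 24 h at 37 °C with 5% CO2. Compounds were diluted from DMSO stocks and given for 48 h, at five concentrations for dose response. A time-zero plate was TCA-fixed. Cells were TCA-fixed, stained with 0.4% SRB and read at 515 nm, with growth expressed relative to untreated controls.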

[3] = test system: RPMI-8226; assay: Antitumor activity against human RPMI8226 cells after 48 hrs by SRB assay; settings: RPMI-8226, 48 h
How it was run: (§2)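 NCI60 panel in RPMI 1640 with 5% FBS and 2 mM L-glutamine. Cells were plated at 5000–40,000/well by doubling time, held 24 h, then time-zero plates were TCA-fixed. Five concentrations (10-fold or half-log dilutions of DMSO stocks) were applied for 48 h at 37 °C, 5% CO2. Cells were fixed with cold TCA (10% final adherent, 16% suspension) and stained with 0.4% SRB. Bound dye was dissolved in 10 mM Tris and read at 515 nm. GI50, TGI and LC50 were calculated per line.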

[4] = test system: 786-0; assay: Antitumor activity against human 786-0 cells after 48 hrs by SRB assay; settings: 786-0, 48 h; how it was run: as §2
[5] = test system: OVCAR-5; assay: Antitumor activity against human OVCAR5 cells after 48 hrs by SRB assay; settings: OVCAR-5, 48 h; how it was run: as §2
[6] = test system: OVCAR-4; assay: Cytotoxicity against human OVCAR4 cells assessed as cellular growth at 10 uM after 48 hrs by SRB assay; how it was run: as §1
[7] = test system: ACHN; assay: Cytotoxicity against human ACHN cells assessed as cellular growth at 10 uM after 48 hrs by SRB assay
How it was run: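 NCI60 single-dose screen of cells in RPMI 1640 with 5% FBS and 2 mM L-glutamine, preincubated 24 h at 37 °C, 5% CO₂. Cells were then exposed 48 h to compound added from DMSO stock. TCA-fixed, stained with 0.4% SRB in 1% acetic acid, dye solubilised in 10 mM Tris base and read at 515 nm. Growth is given as percent of untreated control.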

[8] = test system: RXF 393; assay: Antitumor activity against human RXF393 cells after 48 hrs by SRB assay; settings: RXF 393, 48 h; how it was run: as §2
[9] = test system: U-251; assay: Cytotoxicity against human U251 cells assessed as cellular growth at 10 uM after 48 hrs by SRB assay; how it was run: as §1
[10] = test system: SNB-19; assay: Cytotoxicity against human SNB19 cells assessed as cellular growth at 10 uM after 48 hrs by SRB assay; how it was run: as §1
[11] = test system: HT-29; assay: Antiproliferative activity against human HT-29 cells after 48 hrs by SRB assay; settings: HT-29, 48 h; how it was run: as §2
[12] = test system: CCRF-CEM; assay: Antitumor activity against human CCRF-CEM cells after 48 hrs by SRB assay; how it was run: as §2
[13] = test system: SF-295; assay: Antitumor activity against human SF295 cells after 48 hrs by SRB assay; settings: SF-295, 48 h; how it was run: as §2
[14] = test system: A549; assay: Antitumor activity against human A549 cells after 48 hrs by SRB assay; settings: A549, 48 h; how it was run: as §2
[15] = test system: NCI-H460; assay: Antitumor activity against human NCI-H460 cells after 48 hrs by SRB assay; settings: NCI-H460, 48 h; how it was run: as §2
[16] = test system: UACC-257; assay: Antitumor activity against human UACC257 cells after 48 hrs by SRB assay; settings: UACC-257, 48 h
How it was run: (§3)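 NCI60 panel cells grown in RPMI 1640 with 5% FBS and 2 mM L-glutamine, plated at 5000–40,000 cells/well and preincubated 24 h at 37 °C, 5% CO₂. Compound was added from DMSO at five concentrations, 10-fold or 1/2 log dilutions, then incubated 48 h.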

[17] = test system: SK-MEL-2; assay: Antitumor activity against human SK-MEL-2 cells after 48 hrs by SRB assay; settings: SK-MEL-2, 48 h; how it was run: as §3
[18] = test system: ACHN; assay: Antitumor activity against human ACHN cells after 48 hrs by SRB assay; how it was run: as §2
[19] = test system: PC-3; assay: Antitumor activity against human PC3 cells after 48 hrs by SRB assay; settings: PC-3, 48 h; how it was run: as §2
[20] = read-out: LC50 (the source's name)
[21] = read-out: pLC50 (the source's name) (converted)

How did the Activity [1] turn out when `COc1cc(/C(=C2\O[C@@H]([C@H]3COC(C)(C)O3)[C@H]3OC(C)(C)O[C@@H]23)c2ccc3ccccc3c2)cc(OC)c1OC` was run?
The Activity was 45.86%.

What about the CC50 [2, 20] of the same compound?
Its CC50 is greater than 100 µM.

And the GI50 ([2]; read-out: pGI50 (converted))?
Its GI50 is 3.24 µM.

What about the CC50 [2, 21] of the same compound?
The CC50 was greater than 100 µM.

And the TGI ([2]; read-out: pTGI (converted))?
Its TGI is 8.13 µM.

What about the LC50 (concentration killing 50% of starting cells) [3] of the same compound?
Its LC50 (concentration killing 50% of starting cells) is greater than 100 µM.

And the GI50 ([3]; read-out: GI50)?
The GI50 was 33.3 µM.

And the TGI ([3]; read-out: TGI)?
The TGI was greater than 100 µM.

What about the GI50 ([3]; read-out: pGI50 (converted)) of the same compound?
The GI50 was 33.1 µM.

And the CC50 [3, 21]?
The CC50 was greater than 100 µM.

What about the TGI ([3]; read-out: pTGI (converted)) of the same compound?
The TGI was greater than 100 µM.

And the GI50 [4]?
Its GI50 is 2300 nM.

And the LC50 [4]?
The LC50 was 8.6 µM.

What about the TGI [4] of the same compound?
The TGI was 4.47 µM.

What about the GI50 ([5]; read-out: GI50) of the same compound?
Its GI50 is 14 µM.

What about the CC50 [5, 20] of the same compound?
Its CC50 is greater than 100 µM.

And the TGI ([5]; read-out: TGI)?
Its TGI is greater than 100 µM.

What about the GI50 ([5]; read-out: pGI50 (converted)) of the same compound?
The GI50 was 3.89 µM.

What about the CC50 [5, 21] of the same compound?
Its CC50 is greater than 100 µM.

And the TGI ([5]; read-out: pTGI (converted))?
The TGI was 7.94 µM.

And the Activity [6]?
The Activity was 25.7%.

And the Activity [7]?
The Activity was 0.86%.

What about the GI50 [8] of the same compound?
The GI50 was 2540 nM.

What about the TGI [8] of the same compound?
The TGI was 5.99 µM.

What about the CC50 [8, 20] of the same compound?
The CC50 was 32.6 µM.

What about the Activity [9] of the same compound?
Its Activity is 18%.

What about the Activity [10] of the same compound?
The Activity was 29%.

What about the LC50 (50% net cell kill) [11] of the same compound?
The LC50 (50% net cell kill) was greater than 100 µM.

What about the GI50 ([11]; read-out: GI50) of the same compound?
Its GI50 is 6 µM.

What about the TGI ([11]; read-out: TGI) of the same compound?
Its TGI is greater than 100 µM.

What about the GI50 ([11]; read-out: pGI50 (converted)) of the same compound?
Its GI50 is 6.03 µM.

What about the CC50 [11, 21] of the same compound?
The CC50 was greater than 100 µM.

And the TGI ([11]; read-out: pTGI (converted))?
The TGI was greater than 100 µM.

What about the GI50 ([12]; read-out: GI50) of the same compound?
The GI50 was 48.3 µM.

And the CC50 [12, 20]?
The CC50 was greater than 100 µM.

What about the TGI ([12]; read-out: TGI) of the same compound?
Its TGI is greater than 100 µM.

What about the GI50 ([12]; read-out: pGI50 (converted)) of the same compound?
The GI50 was 47.9 µM.

What about the CC50 [12, 21] of the same compound?
Its CC50 is greater than 100 µM.

And the TGI ([12]; read-out: pTGI)?
Its TGI is greater than 100 µM.

And the GI50 ([13]; read-out: GI50)?
The GI50 was 6.92 µM.

What about the CC50 [13, 20] of the same compound?
Its CC50 is greater than 100 µM.

And the TGI ([13]; read-out: TGI)?
The TGI was 52.1 µM.

And the GI50 ([13]; read-out: pGI50 (converted))?
Its GI50 is 6.92 µM.

What about the CC50 [13, 21] of the same compound?
Its CC50 is greater than 100 µM.

What about the TGI ([13]; read-out: pTGI (converted)) of the same compound?
The TGI was 52.5 µM.

What about the GI50 ([14]; read-out: GI50) of the same compound?
Its GI50 is 3.09 µM.

And the CC50 [14, 20]?
Its CC50 is greater than 100 µM.

And the TGI ([14]; read-out: TGI)?
Its TGI is 9.55 µM.

And the GI50 ([14]; read-out: pGI50 (converted))?
Its GI50 is 3.09 µM.

And the CC50 [14, 21]?
The CC50 was greater than 100 µM.

What about the TGI ([14]; read-out: pTGI (converted)) of the same compound?
The TGI was 9.55 µM.

What about the GI50 ([15]; read-out: GI50) of the same compound?
Its GI50 is 4.1 µM.

And the CC50 [15, 20]?
Its CC50 is greater than 100 µM.

What about the TGI ([15]; read-out: TGI) of the same compound?
The TGI was greater than 100 µM.

What about the GI50 ([15]; read-out: pGI50 (converted)) of the same compound?
Its GI50 is 4.07 µM.

What about the CC50 [15, 21] of the same compound?
The CC50 was greater than 100 µM.

What about the TGI ([15]; read-out: pTGI) of the same compound?
Its TGI is greater than 100 µM.

And the GI50 ([16]; read-out: GI50)?
The GI50 was 4.28 µM.

And the CC50 [16, 20]?
Its CC50 is greater than 100 µM.

And the TGI ([16]; read-out: TGI)?
The TGI was 23.8 µM.

And the GI50 ([16]; read-out: pGI50 (converted))?
Its GI50 is 4.27 µM.

And the CC50 [16, 21]?
The CC50 was greater than 100 µM.

And the TGI ([16]; read-out: pTGI (converted))?
Its TGI is 24 µM.

What about the GI50 [17] of the same compound?
The GI50 was 1530 nM.

What about the TGI [17] of the same compound?
Its TGI is 4.12 µM.

What about the CC50 [17, 20] of the same compound?
The CC50 was 24.1 µM.

And the GI50 ([18]; read-out: GI50)?
The GI50 was 4.39 µM.

What about the CC50 [18, 20] of the same compound?
Its CC50 is greater than 100 µM.

And the TGI ([18]; read-out: TGI)?
Its TGI is greater than 100 µM.

What about the GI50 ([18]; read-out: pGI50 (converted)) of the same compound?
Its GI50 is 4.57 µM.

What about the CC50 [18, 21] of the same compound?
Its CC50 is greater than 100 µM.

What about the TGI ([18]; read-out: pTGI) of the same compound?
Its TGI is greater than 100 µM.

And the GI50 ([19]; read-out: GI50)?
Its GI50 is 5.71 µM.

And the CC50 [19, 20]?
The CC50 was greater than 100 µM.

What about the TGI ([19]; read-out: TGI) of the same compound?
The TGI was greater than 100 µM.

What about the GI50 ([19]; read-out: pGI50 (converted)) of the same compound?
Its GI50 is 5.75 µM.

What about the CC50 [19, 21] of the same compound?
Its CC50 is greater than 100 µM.

And the TGI ([19]; read-out: pTGI)?
Its TGI is greater than 100 µM.
